Measured values reported in ChEMBL document CHEMBL1949503, “Design, synthesis, theoretical calculations and biological evaluation of new non-symmetrical choline kinase inhibitors” (Eur J Med Chem, 2012).

Experiments:
HepG2 [1] = test: Cytotoxicity against human HepG2 cells at 10 uM after 24 hrs using crystal violet staining by microplate reader analysis; assay type: functional; details: HepG2, 24 h
Procedure, shortened: (§1)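 HepG2 cells in MEM with 10% FBS were seeded at 10 000 cells/well and grown 24 h. The medium was then replaced with fresh medium/10% FBS, and cells were exposed to inhibitors for 24 h, or to none. Cells were fixed with 1.1% glutaraldehyde, stained with 0.1% crystal violet and solubilised in 10% acetic acid. A590 was converted to cell number with a standard curve.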

Homo sapiens [2] = organism: Homo sapiens; test: Inhibition of human choline kinase assessed as incorporation of 14C from [methyl-14C]choline into phosphocholine at 10 uM after 20 mins by liquid scintillation counter
Procedure, shortened: (§2)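 Enzyme source was HepG2 cytosol (cells sonicated in 275 mM Tris pH 8.5, 12000 g supernatant), about 50 µg protein. Final mix: 100 mM Tris pH 8.5, 10 mM MgCl2, 10 mM ATP, with inhibitor. Started with 1 mM [methyl-14C]choline, 37 °C for 20 min, stopped by boiling. Phosphocholine was separated on silica TLC and counted by scintillation. IC50 was derived from the concentration series.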

Homo sapiens [3] = organism: Homo sapiens; test: Inhibition of human choline kinase assessed as incorporation of 14C from [methyl-14C]choline into phosphocholine at 50 uM after 20 mins by liquid scintillation counter; procedure, shortened: as §2
HepG2 [4] = test: Cytotoxicity against human HepG2 cells at 50 uM after 24 hrs using crystal violet staining by microplate reader analysis; assay type: functional; details: HepG2, 24 h; procedure, shortened: as §1
[5] = Inhibition of human choline kinase assessed as incorporation of 14C from [methyl-14C]choline into phosphocholine after 20 mins by liquid scintillation counter; procedure, shortened: as §2
HepG2 [6] = test: Cytotoxicity against human HepG2 cells after 24 hrs using crystal violet staining by microplate reader analysis; assay type: functional, cell-based; details: HepG2, 24 h; procedure, shortened: as §1

Row | Structure (SMILES) | inhibition (Homo sapiens [2]) | inhibition (Homo sapiens [3]) | IC50 [5] | inhibition at 10 µM (HepG2 [1]) | inhibition at 50 µM (HepG2 [4]) | IC50 (HepG2 [6])
1 | Nc1ncn(Cc2ccc(CCc3ccc(C[n+]4ccc(N5CCCC5)cc4)cc3)cc2)c2ncnc1-2 | 0.1% | 24.8% |  | 11.6% | 30% | 
2 | CN(C)c1cc[n+](Cc2ccc(CCCCc3ccc(Cn4cnc5c(N)ncnc54)cc3)cc2)cc1 | 66.7% | 89.7% | 10.7 µM | 10.2% | 45.5% | 49.7 µM
3 | Nc1ncnc2c1ncn2Cc1ccc(CCCCc2ccc(C[n+]3ccc(N4CCCC4)cc3)cc2)cc1 | 36.9% | 41.9% |  | 15.4% | 90.1% | 
4 | Nc1ncnc2c1ncn2Cc1ccc(CCc2ccc(C[n+]3ccc(N4CCCC4)cc3)cc2)cc1 | 28.6% | 46.9% |  | 30.1% | 45% | 
5 | Nc1ncnc2c1ncn2Cc1ccc(-c2ccc(C[n+]3ccc(N4CCCC4)cc3)cc2)cc1 | 50.2% | 72.8% |  | 10.4% | 45% | 
6 | CN(C)c1cc[n+](Cc2ccc(-c3ccc(Cn4cnc(N)c5ncnc4-5)cc3)cc2)cc1 | 62.3% | 71.4% | 6.21 µM | 10% | 7% | 
7 | CN(C)c1cc[n+](Cc2ccc(CCCCc3ccc(Cn4cnc(N)c5ncnc4-5)cc3)cc2)cc1 | 61.3% | 68.2% |  | 14.3% | 56.1% | 38.9 µM
8 | Nc1ncnc2c1ncn2Cc1ccc(C[n+]2ccc(N3CCCC3)cc2)cc1 | 0% | 27% |  | 0% | 15.5% | 
9 | Nc1ncn(Cc2ccc(CCCCc3ccc(C[n+]4ccc(N5CCCC5)cc4)cc3)cc2)c2ncnc1-2 | 22.6% | 59.9% |  | 13.7% | 46.5% | 

Further lines, with some results ahead:

Row | inhibition (Homo sapiens [2]) | inhibition (Homo sapiens [3]) | IC50 [5] | Structure (SMILES) | inhibition at 10 µM (HepG2 [1]) | inhibition at 50 µM (HepG2 [4]) | IC50 (HepG2 [6])
10 | 46.7% | 54.1% |  | CN(C)c1cc[n+](Cc2ccc(Cn3cnc4c(N)ncnc43)cc2)cc1 | 0% | 5.1% | 
11 | 25% | 50.2% |  | CN(C)c1cc[n+](Cc2ccc(Cn3cnc(N)c4ncnc3-4)cc2)cc1 | 10.3% | 2.5% | 
12 | 38.6% | 81% |  | CN(C)c1cc[n+](Cc2ccc(CCc3ccc(Cn4cnc5c(N)ncnc54)cc3)cc2)cc1 | 10.5% | 10.5% | 
13 | 37.6% | 51% |  | CN(C)c1cc[n+](Cc2ccc(-c3ccc(Cn4cnc5c(N)ncnc54)cc3)cc2)cc1 | 0% | 10.3% | 
